# The list is not random: actives were taken first. Their share in the collection is about 2.5%.
# TbHK1 inh: blocks Trypanosoma brucei hexokinase 1 activity; recombinant TbHK1, G6PDH-coupled NADH A340; inhibition, % at 10 µM; 220,000 tested, 0.11% active; AID 1430;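 active = inhibition of 50% or more in the single-dose primary screen; inactive = inhibition below 50%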
# EP2 modulator: modulates human prostaglandin E2 receptor EP2 signaling. 260,000 tested, 0.83% active. EP2-expressing cells, cAMP HTRF FRET, PGE2 co-stimulation. induction, % at 25 µM. AID 940. P43116;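 active = compounds whose cAMP rise, as percent of the full-agonist control response, exceeds 60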;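 also: rat C6 glioma line stably carrying human EP2 under a CMV promoter; the protocol text gives 20 µM as final concentration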
# Target sequence (P43116 whole entry, looked up): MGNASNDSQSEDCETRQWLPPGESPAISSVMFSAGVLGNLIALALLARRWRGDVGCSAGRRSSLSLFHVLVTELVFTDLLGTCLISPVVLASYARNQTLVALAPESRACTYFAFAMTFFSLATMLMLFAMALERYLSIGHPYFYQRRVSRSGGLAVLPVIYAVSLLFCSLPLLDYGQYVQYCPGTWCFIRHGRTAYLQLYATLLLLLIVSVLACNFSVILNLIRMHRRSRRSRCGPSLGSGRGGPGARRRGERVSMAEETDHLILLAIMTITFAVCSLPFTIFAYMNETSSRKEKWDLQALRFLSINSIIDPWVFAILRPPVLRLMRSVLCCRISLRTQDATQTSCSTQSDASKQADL
# HKDC1 inh: HKDC1 (human) hexokinase inhibition | Q2TB90 | 340,000 tested, 0.16% active | inhibition, % at 20 µM | recombinant HKDC1, G6PDH/diaphorase resazurin coupled fluorescence | AID 493160;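 active = inhibition above about 35% when tested at 20 µM, limit read from the data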
#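 Test system: recombinant HKDC1 (HK5) hexokinase enzyme, produced in-house; Amount: enzyme 5 µg/mL final; Buffer or medium: Tris pH 8.0 buffer with MgCl2, Tween-20, BSA, BME; Reagent: glucose and ATP substrates; Doses: 20 µM test compound, 1% DMSO; Incubation: 90 min reaction incubation at room temperature, dark; Detection: resorufin fluorescence at 613 nm.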
# PGE2 EP2 inh: EP2 receptor (human) inhibition; P43116; AID 1422; C6 glioma cells expressing human EP2, cAMP TR-FRET; cells stimulated with saturating PGE2; 260,000 tested, 0.52% active; inhibition, % at 25 µM;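 active = percent inhibition above 40 after rounding to a whole number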;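 also: rat C6 glioma host cells with rolipram phosphodiesterase inhibitor present; the protocol text gives 20 µM as final concentration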
# PfGluPho inh: PfG6PD (Plasmodium falciparum) enzyme inhibition | AID 504690 | 350,000 tested, 0.78% active | PfGluPho enzyme, NADPH resazurin-diaphorase fluorescence | inhibition, % at 20 µM;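 active = inhibition reaching at least a set limit at 20 µM in the primary screen, cut at about 59% in these data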
# PHOSPHO1 inh: blocks human PHOSPHO1 phosphatase activity; inhibition, % at 13.3 µM; 290,000 tested, 1.1% active; recombinant PHOSPHO1, absorbance phosphatase assay; Q8TCT1; in the data active = inhibition above about 60%
# Target sequence (Q8TCT1 whole entry, looked up): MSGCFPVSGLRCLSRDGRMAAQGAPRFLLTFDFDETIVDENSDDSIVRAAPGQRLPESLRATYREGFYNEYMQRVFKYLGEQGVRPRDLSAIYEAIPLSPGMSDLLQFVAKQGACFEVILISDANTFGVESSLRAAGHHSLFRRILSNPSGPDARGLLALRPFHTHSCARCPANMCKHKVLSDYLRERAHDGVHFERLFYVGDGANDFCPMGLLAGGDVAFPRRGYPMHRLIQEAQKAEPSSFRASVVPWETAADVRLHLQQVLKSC
# PfG6PD confirm: PfG6PD inhibition, single-dose confirmed | inhibition, % at 20 µM | 2,400 tested, 34% active | shares compounds with PfGluPho inh | recombinant PfGluPho, NADPH-diaphorase-resazurin fluorescence | AID 504753;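 active = inhibition of at least 50% at 20 µM in any single replicate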
# Diaph ctr 10uM: diaphorase inhibition or oxidation at 10 uM NADPH; AID 504862; 820 tested, 39% active; inhibition, % at 20 µM; shares compounds with PfGluPho inh; diaphorase-coupled resazurin reduction, fluorescence, NADPH 10 uM;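 active = average inhibition reaching 50% or more with the compound at 20 µM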;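 also: resorufin red fluorescence formed as diaphorase reduces resazurin using NADPH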
# Diaph ctr 30uM: inhibits diaphorase or oxidizes, flagging false PfG6PD hits; inhibition, % at 20 µM; shares compounds with PfGluPho inh; Diaphorase/resazurin coupled assay, resorufin fluorescence, 30 uM NADPH; 820 tested, 29% active;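 active = inhibition averaging 50% or more, tested at 20 µM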
# A number is an active result; – = inactive; · = not tested or not shown.
SMILES,TbHK1 inh,EP2 modulator,HKDC1 inh,PGE2 EP2 inh,PfGluPho inh,PHOSPHO1 inh,PfG6PD confirm,others
CCc1ccc2c(c1)C(C)=CC(C)(C)N2,–,–,–,–,–,–,·,
CCOC(=O)c1c(CSCc2ccccc2)oc2ccc(O)c(CN(C)C)c12,–,–,–,–,59.3,–,–,
COc1ccc(Cn2c(/C=C/c3ccccc3)nc3ccccc32)cc1,–,–,–,–,74,–,–,
Cc1cc(N)c2cc(NC(=O)/C=C/c3ccccc3Cl)ccc2n1,–,–,–,–,60,–,–,
COCCNC(=S)Nc1ccc(N2CCCCC2)cc1,–,–,–,–,64,–,–,
C/C(Cn1nnc([N+](=O)[O-])n1)=N\NC(=O)c1ccccc1,–,–,–,–,62.7,–,60.4,Diaph ctr 10uM=–;Diaph ctr 30uM=–
Cc1cc(C)nc(/N=C(\N)Nc2ccccc2-c2ccccc2)n1,–,–,–,–,72,–,55,Diaph ctr 10uM=52;Diaph ctr 30uM=–
COc1cccc(NC(=O)c2ccc3c(c2)N(C)CCS3)c1,·,·,–,·,94.2,–,–,
Cc1nc(N2CCC3(CC2)OCCO3)c2nnn(Cc3ccccc3F)c2n1,–,–,–,–,61.4,–,–,
COc1ccc(C(c2sc3nc(C)nn3c2O)N2CCc3ccccc3C2)cc1 (stereo not given),–,–,–,–,59,–,–,
O=C(Nc1nnc(Cc2ccc(F)cc2)s1)C1CCCN1C(=O)NC1CCCCC1 (stereo not given),·,–,·,–,·,·,·,
CCNC(=S)N(CCN(CC)CC)Cc1cc2ccc(OC)cc2[nH]c1=O,·,–,·,–,·,·,·,
C(=C\c1ccco1)/c1ccc2ccccc2n1,–,–,–,–,66,–,–,
COC(=O)c1sc(NC(=S)NNC(=O)c2c(Br)c(C)nn2C)c(C(=O)OC)c1C,·,·,–,·,61.3,–,–,
COC(=O)CSc1cnc2ccccc2n1,–,–,–,–,–,–,·,
CC1CCCC2(C1)NC(=S)N(c1ccccc1)N2 (stereo not given),–,–,–,–,–,–,·,
Cn1ccnc1C(NC(=O)Cc1cccc(F)c1)c1ccc(F)c(F)c1 (stereo not given),·,–,·,–,·,·,·,
O=c1c2ccccc2sn1-c1ccc(Cl)cc1,·,·,·,·,126,·,106,Diaph ctr 10uM=–;Diaph ctr 30uM=–
CCSc1nnc(NC(=O)c2ccc(Br)s2)s1,–,–,–,–,101.9,–,64.3,Diaph ctr 10uM=70.3;Diaph ctr 30uM=61.3
CC(=O)Nc1ccccc1C=C1c2ccccc2-c2ccccc21,·,–,·,–,·,·,·,
COc1ccc(C(=O)NC(=S)Nc2ccc(N3CCCC3)cc2)cc1,–,–,–,–,–,–,·,
Cn1c(N2CCCC(C(=O)NCCCN3CCOCC3)C2)nc2ccccc21 (stereo not given),·,–,·,–,·,·,·,
COc1ccc(-c2cn3c4c(sc3n2)CCCC4)cc1,–,–,–,–,93.3,–,–,
Cc1cc(C)c(S(=O)(=O)Nc2ccc3c4c(cccc24)CC3)c(C)c1,–,–,–,–,90.5,–,–,
Cc1cccc(C(=O)Nc2nc3c(C)cc(C)cc3s2)c1,·,–,·,–,·,·,·,
SMILES,TbHK1 inh,EP2 modulator,HKDC1 inh,PGE2 EP2 inh,PfGluPho inh,PHOSPHO1 inh,PfG6PD confirm,others
O=C(Cn1nc(-c2ccncc2)oc1=O)N1CCN(c2ccccc2)CC1,·,–,·,–,·,·,·,
CC(=O)Oc1cccc(/C=c2\sc3nc(-c4ccco4)nn3c2=O)c1,–,–,–,–,–,–,·,
COc1ccc(C(=O)Nc2nc3c(s2)C(=O)CC(C)(C)C3)c(OC)c1,·,–,·,–,·,·,·,
C=CCOC(=O)C1=C(C)N=c2s/c(=C3\C(=O)N(CC(=O)O)c4ccccc43)c(=O)n2C1c1ccc(OC)cc1 (stereo not given),–,–,–,–,60,–,–,
Cc1ccc(Cn2c(=O)sc3ccccc3c2=O)cc1,–,–,–,–,–,–,·,
COc1ccccc1CCNC(=O)c1cc2nc(-c3ccco3)cc(C(F)(F)F)n2n1,·,–,·,–,·,·,·,
COc1ccc(C2C(C#N)=C(N)Oc3cc(C)n(Cc4ccco4)c(=O)c32)cc1 (stereo not given),–,–,–,–,–,–,·,
CCOC(=O)N=Nc1c2ccccc2c2nc3no[nH]c3nc12,–,–,–,–,69.3,–,60.6,Diaph ctr 10uM=50.9;Diaph ctr 30uM=50.9
O=C(Nc1cccc(Cl)c1)c1ccc(-n2cncn2)c([N+](=O)[O-])c1,–,–,–,–,60.7,–,–,
Cc1cc[n+](C2=C([O-])c3ccccc3C(=O)/C2=N\S(=O)(=O)c2cccs2)cc1C,–,–,–,–,–,–,·,
Cc1ccc2cc(C)c3nnc(SCC(=O)Nc4ccccc4)n3c2c1C,·,–,·,–,·,·,·,
C[C@@H]1CN([C@@H](C)CO)C(=O)c2cc(C#CC3CCCCC3)cnc2O[C@@H]1CN(C)S(=O)(=O)c1ccc(F)cc1,·,·,·,·,65.7,·,–,
COCCn1nnnc1CN1CCN(C2CCCC2)CC1,·,–,·,–,·,·,·,
O=c1c2cc(Cl)ccc2[nH]c(=S)n1Cc1ccco1,–,–,–,–,–,–,·,
CC(Cc1ccc(O)c(O)c1)C(C)Cc1ccc(O)c(O)c1 (stereo not given),·,·,–,–,84.2,·,61.1,Diaph ctr 10uM=–;Diaph ctr 30uM=–
Cc1cc(C)c(C)c(S(=O)(=O)Nc2ccccc2N2CCOCC2)c1C,·,·,–,·,65.0,·,–,
Cc1cc(C)nc(NNS(=O)(=O)c2ccc(Cl)cc2)n1,·,·,–,·,59.2,·,–,
CCSc1nnc(NC(=O)c2ccccc2)s1,–,–,–,–,62.3,–,–,
CCOc1cc(NCc2ccccc2)c2ncn(C(C)C)c2c1,·,·,–,·,66,·,48,Diaph ctr 10uM=–;Diaph ctr 30uM=–
O=C(NC1CC1)c1cc(=S)[nH]c2ccccc12,·,·,–,·,59.7,·,–,
COc1ccc(CN(Cc2nc[nH]c2C)CC2CCCO2)cc1OC (stereo not given),·,–,·,–,·,·,·,
Cc1cc2nc3c(=O)[nH]c(=O)[nH]c3nc2c([N+](=O)[O-])c1N,–,–,–,–,–,–,–,
COC(=O)c1[nH]c2ccc(C)cc2c1NS(=O)(=O)c1ccc(F)cc1,–,–,–,–,67.9,–,–,
COc1cccc(N2CCN(S(=O)(=O)c3ccc4nc(-c5ccccc5)[nH]c4c3)CC2)c1,–,–,–,–,–,–,·,
COc1ccc(N(CC(=O)Nc2ccc3c(c2)OCCO3)S(C)(=O)=O)cc1,·,–,·,–,·,·,·,
SMILES,TbHK1 inh,EP2 modulator,HKDC1 inh,PGE2 EP2 inh,PfGluPho inh,PHOSPHO1 inh,PfG6PD confirm,others
COc1ccccc1OC1OC2COC(C)(C)OC2C(O)C1NC(C)=O (stereo not given),·,–,·,–,·,·,·,
NC(=O)c1ccc(NC(=O)CN2CCN(C(=O)c3ccco3)CC2)cc1,·,·,–,·,–,–,·,
CC(=O)c1cccc(NC(=O)c2ccc(-c3ccccc3[N+](=O)[O-])o2)c1,–,–,–,47.0,60.9,–,–,
Nc1cc(S(=O)(=O)Nc2cc(Cl)ccc2Cl)ccc1N1CCOCC1,–,–,–,–,61.2,–,–,
COc1ccc(-c2cn3c(C)c(C(=O)Nc4ccncc4)sc3n2)cc1,–,–,–,–,65.1,94.2,–,
N#CC1=C2SCN(Cc3ccccc3)CN2C(=O)CC1c1cccs1 (stereo not given),–,–,–,–,70.9,67.5,–,
CC1=CC(C)(C)NC(=S)N1c1cc(C)cc(C)c1,–,–,–,–,62.6,–,–,
O=[N+]([O-])/C(=C\Nc1ccccc1)S(=O)(=O)c1ccccc1,–,–,–,–,–,–,·,
